ChEMBL document CHEMBL1124495 (1989)
Converted amounts (≈) assume the structure as drawn.

Legend:
Format in all cases: functional
[1] = tested on: Klebsiella pneumoniae; experiment: Antibacterial activity carried out in vitro against Klebsiella pneumoniae CMC 84-31
[2] = tested on: Escherichia coli; experiment: Antibacterial activity carried out in vitro against Escherichia coli MOR 84-20
[3] = tested on: Escherichia coli; experiment: Antibacterial activity carried out in vitro against Escherichia coli ATCC 25922
[4] = tested on: Escherichia coli; experiment: Antibacterial activity carried out in vitro against Escherichia coli #311(MP)
[5] = tested on: Enterobacter cloacae; experiment: Antibacterial activity carried out in vitro against Enterobacter cloacae VHG 84-39
[6] = tested on: Staphylococcus aureus; experiment: Antibacterial activity carried out in vitro against Staphylococcus aureus K82-26
[7] = tested on: Enterococcus faecalis; experiment: Antibacterial activity carried out in vitro against Streptococcus faecalis UCI 85-30
[8] = tested on: Staphylococcus aureus; experiment: Antibacterial activity carried out in vitro against Staphylococcus aureus VGH 84-47
[9] = tested on: Staphylococcus aureus; experiment: Antibacterial activity carried out in vitro against Staphylococcus aureus ATCC 29213
[10] = tested on: Pseudomonas aeruginosa; experiment: Antibacterial activity carried out in vitro against Pseudomonas aeruginosa K84-16
[11] = tested on: Staphylococcus aureus; experiment: Antibacterial activity carried out in vitro against Staphylococcus aureus Smith(MP)
[12] = tested on: Serratia marcescens; experiment: Antibacterial activity carried out in vitro against Serratia marcescens MOR 84-41
[13] = tested on: Staphylococcus aureus; experiment: Activity was determined after subcutaneous administration against Staphylococcus aureus Smith(MP) in mouse protection test; conditions: sc
In short: (§1)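 CD-1 female mice (20 ± 2 g) infected intraperitoneally with 0.5 mL standardized bacterial suspension: E. coli #311 in trypticase-soy broth, S. aureus Smith in 5% hog gastric mucin. Treated 0.5 h post-infection, oral or subcutaneous, 2-fold dose increments in 0.5 mL 0.2% aqueous agar, five mice per dose. 7-day survival pooled from three tests; ED50 by probit analysis.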

[14] = tested on: Escherichia coli; experiment: Activity was determined after peroral administration against Escherichia coli #311(MP) in mouse protection test; conditions: po; in short: as §1
[15] = tested on: Staphylococcus aureus; experiment: Activity was determined after peroral administration against Staphylococcus aureus Smith(MP) in mouse protection test; conditions: po; in short: as §1
[16] = tested on: Escherichia coli; experiment: Activity was determined after subcutaneous administration against Escherichia coli #311(MP) in mouse protection test; conditions: sc; in short: as §1

Row | SMILES | MIC [1] [mg/L] | MIC [2] [mg/L] | MIC [3] [mg/L] | MIC [4] [mg/L] | MIC [5] [mg/L] | MIC [6] [mg/L] | MIC [7] [mg/L] | MIC [8] [mg/L] | MIC [9] [mg/L] | MIC [10] [mg/L] | MIC [11] [mg/L] | MIC [12] [mg/L] | ED50 [13] [mg/kg] | ED50 [14] [mg/kg] | ED50 [15] [mg/kg] | ED50 [16] [mg/kg]
1 | CCn1cc(C(=O)O)c(=O)c2c(N3CCOCC3)c(F)c(F)c(F)c21 | > 128 | > 128 | > 128 | > 128 | > 128 | 32 (≈ 89.8 µM) | > 128 | 128 (≈ 359 µM) | 128 (≈ 359 µM) | > 128 | 64 (≈ 180 µM) | > 128 | – | – | – | –
2 | CCn1cc(C(=O)O)c(=O)c2c(N3CCN(C)CC3)c(F)c(F)c(F)c21 | > 128 | > 128 | > 128 | > 128 | > 128 | > 128 | > 128 | > 128 | > 128 | > 128 | > 128 | > 128 | – | – | – | –
3 | CC(C)n1cc(C(=O)O)c(=O)c2c(F)c(F)c(N3CCN(C)CC3)c(F)c21 | 8 (≈ 20.9 µM) | 4 (≈ 10.4 µM) | 4 (≈ 10.4 µM) | 4 (≈ 10.4 µM) | 8 (≈ 20.9 µM) | 16 (≈ 41.7 µM) | > 128 | 32 (≈ 83.5 µM) | 64 (≈ 167 µM) | > 128 | 32 (≈ 83.5 µM) | 4 (≈ 10.4 µM) | – | – | – | –
4 | CCn1cc(C(=O)O)c(=O)c2c(F)c(F)c(N3CCN(C)CC3)c(F)c21 | 0.5 (≈ 1.35 µM) | 0.25 (≈ 0.677 µM) | 0.12 (≈ 0.325 µM) | 0.25 (≈ 0.677 µM) | 0.5 (≈ 1.35 µM) | 2 (≈ 5.42 µM) | 32 (≈ 86.6 µM) | 2 (≈ 5.42 µM) | 2 (≈ 5.42 µM) | 32 (≈ 86.6 µM) | 2 (≈ 5.42 µM) | 0.25 (≈ 0.677 µM) | – | – | – | –
5 | CCn1cc(C(=O)O)c(=O)c2c(F)c(F)c(N3CCOCC3)c(F)c21 | 4 (≈ 11.2 µM) | 4 (≈ 11.2 µM) | 4 (≈ 11.2 µM) | 2 (≈ 5.61 µM) | 4 (≈ 11.2 µM) | 1 (≈ 2.81 µM) | 32 (≈ 89.8 µM) | 1 (≈ 2.81 µM) | 1 (≈ 2.81 µM) | 64 (≈ 180 µM) | 1 (≈ 2.81 µM) | 1 (≈ 2.81 µM) | – | – | – | –
6 | CN1CCN(c2c(F)c(F)c3c(=O)c(C(=O)O)cn(-c4ccc(F)cc4)c3c2F)CC1 | 2 (≈ 4.59 µM) | 2 (≈ 4.59 µM) | 2 (≈ 4.59 µM) | 1 (≈ 2.3 µM) | 4 (≈ 9.19 µM) | 2 (≈ 4.59 µM) | 64 (≈ 147 µM) | 4 (≈ 9.19 µM) | 2 (≈ 4.59 µM) | 32 (≈ 73.5 µM) | 2 (≈ 4.59 µM) | 2 (≈ 4.59 µM) | – | – | – | –
7 | CN1CCN(c2c(F)c(F)c3c(=O)c(C(=O)O)cn(C4CC4)c3c2F)CC1 | 0.06 (≈ 0.157 µM) | 0.06 (≈ 0.157 µM) | 0.015 (≈ 0.0393 µM) | 0.03 (≈ 0.0787 µM) | 0.06 (≈ 0.157 µM) | 0.5 (≈ 1.31 µM) | 4 (≈ 10.5 µM) | 0.5 (≈ 1.31 µM) | 0.5 (≈ 1.31 µM) | 4 (≈ 10.5 µM) | 0.25 (≈ 0.656 µM) | 0.06 (≈ 0.157 µM) | 2.1 | 0.5 | 3.6 | 0.35
8 | CCn1cc(C(=O)O)c(=O)c2c(F)c(F)c(N3CCCC3)c(F)c21 | > 128 | 4 (≈ 11.8 µM) | 2 (≈ 5.88 µM) | 2 (≈ 5.88 µM) | > 128 | 0.5 (≈ 1.47 µM) | > 128 | 0.25 (≈ 0.735 µM) | 0.5 (≈ 1.47 µM) | > 128 | 0.25 (≈ 0.735 µM) | 0.5 (≈ 1.47 µM) | – | – | – | –
9 | CCn1cc(C(=O)O)c(=O)c2c(N3CCCC3)c(F)c(N3CCCC3)c(F)c21 | > 128 | > 128 | > 128 | 128 (≈ 327 µM) | > 128 | 8 (≈ 20.4 µM) | > 128 | 8 (≈ 20.4 µM) | > 128 | > 128 | 128 (≈ 327 µM) | > 128 | – | – | – | –
10 | CCn1cc(C(=O)O)c(=O)c2cc(F)c(N3CCN(C)CC3)c(F)c21 | 0.25 (≈ 0.712 µM) | 0.12 (≈ 0.342 µM) | 0.06 (≈ 0.171 µM) | 0.06 (≈ 0.171 µM) | 0.25 (≈ 0.712 µM) | 0.5 (≈ 1.42 µM) | 8 (≈ 22.8 µM) | 0.5 (≈ 1.42 µM) | 0.5 (≈ 1.42 µM) | 4 (≈ 11.4 µM) | 0.5 (≈ 1.42 µM) | 0.12 (≈ 0.342 µM) | – | – | – | –
11 | CCn1cc(C(=O)O)c(=O)c2c(F)c(F)c(N3CCSCC3)c(F)c21 | 8 (≈ 21.5 µM) | 4 (≈ 10.7 µM) | 4 (≈ 10.7 µM) | 4 (≈ 10.7 µM) | 8 (≈ 21.5 µM) | 1 (≈ 2.69 µM) | 32 (≈ 85.9 µM) | 1 (≈ 2.69 µM) | 1 (≈ 2.69 µM) | 64 (≈ 172 µM) | 0.5 (≈ 1.34 µM) | 2 (≈ 5.37 µM) | – | – | – | –
12 | O=C(O)c1cn(C2CC2)c2cc(N3CCNCC3)c(F)cc2c1=O [CIPROFLOXACIN] | 0.03 (≈ 0.0905 µM) | – | – | – | – | 0.5 (≈ 1.51 µM) | 2 (≈ 6.04 µM) | 1 (≈ 3.02 µM) | 1 (≈ 3.02 µM) | – | 0.12 (≈ 0.362 µM) | 0.008 (≈ 0.0241 µM) | – | – | – | –
13 | CCn1cc(C(=O)O)c(=O)c2cc(F)c(N3CCN(C)CC3)cc21 [PEFLOXACIN] | 0.25 (≈ 0.75 µM) | – | 0.06 (≈ 0.18 µM) | – | – | 0.5 (≈ 1.5 µM) | 4 (≈ 12 µM) | 0.5 (≈ 1.5 µM) | 0.5 (≈ 1.5 µM) | 4 (≈ 12 µM) | 0.25 (≈ 0.75 µM) | – | 2 | 1.1 | 3.1 | 0.4
